Published values from different studies.
Lines come from different studies, so protocols differ.
SMARCA2: SWI/SNF-related matrix-associated actin-dependent regulator of chromatin subfamily A member 2 (SMARCA2, Homo sapiens, UniProt P51531)
PADI2: Protein-arginine deiminase type-2 (PADI2, Homo sapiens, UniProt Q9Y2J8)
BRAF V600E: Serine/threonine-protein kinase B-raf (BRAF, Homo sapiens, UniProt P15056, V600E)
BPTF: Nucleosome-remodeling factor subunit BPTF (BPTF, Homo sapiens, UniProt Q12830)
Map2k4: Dual specificity mitogen-activated protein kinase kinase 4 (Map2k4, Mus musculus, UniProt P47809)
DRD2: D(2) dopamine receptor (DRD2, Homo sapiens, UniProt P14416)

Compound	target	assay	test system	setting	quantity	result
Cc1ccc(Nc2nccc(N(C)c3ccc4c(C)n(C)nc4c3)n2)cc1S(N)(=O)=O	Tyrosine-protein kinase Blk (Blk, Mus musculus, UniProt P16277)	enzyme activity, inhibitor	–	0.3 µM	inhibition	9%
CCC(C)/C=C1\CCn2c1nc(=O)c1c(Cl)cccc12 (stereo not shown)	SMARCA2	thermal stability, DSF	–	100 µM	ΔTm	3.77 °C
Nc1ncnc2occ(-c3ccc(NC(=O)Nc4cc(C(F)(F)F)ccc4F)cc3)c12	Mitogen-activated protein kinase 4 (MAPK4, Homo sapiens, UniProt P31152)	cell-free assay, inhibitor	–	20 µM	remaining signal	100%
N=C(CF)NCCC[C@H](NC(=O)c1ccc(-c2ccccc2)cc1)c1nn[nH]n1	PADI2	enzyme activity, inhibitor	–	–	kinact/KI	17.2 M⁻¹ s⁻¹
CCC(CC)CC1CCn2c1nc(=O)c1c(Cl)cccc12 (racemic)	SMARCA2	thermal stability, DSF	–	100 µM	ΔTm	1.33 °C
N=C(CF)NCCC[C@H](NC(=O)c1ccccc1)c1nn[nH]n1	PADI2	enzyme activity, inhibitor	–	–	kinact/KI	6.42 M⁻¹ s⁻¹
CC(C)(C)c1nc(-c2cccc(NS(=O)(=O)c3c(F)cccc3F)c2F)c(-c2ccnc(N)n2)s1	BRAF V600E	enzyme activity, inhibitor, ATP luminescence	–	10 µM	inhibition	95%
CCC(CC)C1CC12CCn1c2nc(=O)c2c(Cl)cccc21 (stereo not shown)	SMARCA2	thermal stability, DSF	–	100 µM	ΔTm	1.4 °C
CC1(c2ccccc2)COCC(N)=N1 (stereo not shown)	Beta-secretase 1 (BACE1, Homo sapiens, UniProt P56817)	thermal stability, DSF	–	2.1 mM, pH 5.4	ΔTm	2.78 °C
Cc1cnc(Nc2ccc(OCCN3CCCC3)cc2)nc1Nc1cccc(S(=O)(=O)NC(C)(C)C)c1	BPTF	thermal stability, DSF	–	10 µM	ΔTm	0.8 °C
NCCCC[C@H](NC(=O)[C@@H]1CCCN1C(=O)[C@@H]1CSSC[C@H](N)C(=O)N[C@@H](Cc2ccc(O)cc2)C(=O)N[C@@H](Cc2ccccc2)C(=O)N[C@@H](CCC(N)=O)C(=O)N[C@@H](CC(N)=O)C(=O)N1)C(=O)NCC(N)=O	Vasopressin V2 receptor (AVPR2, Homo sapiens, UniProt P30518)	cAMP, agonist, TR-FRET	CHO-K1	–	Emax	~100%
CCCOc1ccc(OC)c(F)c1C(=O)c1ccc(C(=O)N[C@@H]2CNC[C@H]2NC(=O)c2ccc3[nH]ncc3c2)cc1	Map2k4	enzyme activity, inhibitor	–	10 µM	remaining activity	120%
NS(=O)(=O)c1ccc(Nc2nc(-c3ccc(F)cc3)c3ccccc3n2)cc1	BPTF	binding, competition with immobilised ligand	–	1 µM	remaining binding	63%
COc1ccc(S(N)(=O)=O)cc1C(=O)NCCCN1CCN(c2ccccc2OC)CC1	DRD2	enzyme activity, inhibitor	–	10 µM	inhibition	62.4%
Cc1cnc(NC2CCOCC2)nc1-n1cnc(C(=O)NC(CN)c2cc(F)cc(Cl)c2)c1 (stereo not shown)	Map2k4	enzyme activity, inhibitor, radiometric	–	1 µM	remaining activity	63%
Cc1ccc(C(CS(=O)(=O)c2ccccc2)=NN=C2N=C(c3ccc(C)cc3)CS2)cc1	BRAF V600E	enzyme activity, inhibitor, ATP luminescence	–	0.1 µM	inhibition	43%
NS(=O)(=O)c1ccc(CCNCc2ccc(-c3ccccc3F)o2)cc1	DRD2	enzyme activity, inhibitor	–	10 µM	inhibition	34.6%
Cc1ccc(C(CS(=O)(=O)c2ccccc2)=NNC(N)=S)cc1	BRAF V600E	enzyme activity, inhibitor, ATP luminescence	–	1 µM	inhibition	69%
CCC(/C=C1\CCn2c1nc(=O)c1cc(Cl)ccc12)CC	SMARCA2	thermal stability, DSF	–	100 µM	ΔTm	-0.49 °C

Compound	target	assay	test system	setting	quantity	result
Cc1ccc(C(CS(=O)(=O)c2ccccc2)=NNc2nc(C)c(N=Nc3ccccc3)s2)cc1	BRAF V600E	enzyme activity, inhibitor, ATP luminescence	–	0.1 µM	inhibition	42%
Cc1ncsc1-c1ccc(CNC(=O)[C@@H]2C[C@@H](O)CN2C(=O)[C@@H](NC(=O)C2(F)CC2)C(C)(C)C)c(OCCOCCOCCN2CCN(c3cc(-c4ccccc4O)nnc3N)CC2)c1	SMARCA2	protein level, degrader	MV4-11	–	Dmax	~65%
Cc1cc(=O)oc2cc(NC(=O)[C@@H](N)CCCNC(=N)N)ccc12	Endoplasmic reticulum aminopeptidase 2 (ERAP2, Homo sapiens, UniProt Q6P179)	enzyme activity, substrate	–	–	Km	88 µM
Cc1ccc(C(=O)Nc2ccc(CN3CCN(C)CC3)c(C(F)(F)F)c2)cc1C#Cc1cnc2cccnn12	Serine/threonine-protein kinase Nek5 (NEK5, Homo sapiens, UniProt Q6P3R8)	enzyme activity, inhibitor	–	23.5 nM	remaining activity	97%
CC(C)(C)/C=C1\CCn2c1nc(=O)c1c(Cl)cccc12	SMARCA2	thermal stability, DSF	–	100 µM	ΔTm	-0.14 °C
CC(C)(C)n1nnc([C@H](CCCNC(=N)CCl)NC(=O)c2ccc(-c3ccccc3)cc2)n1	PADI2	enzyme activity, inhibitor	–	–	kinact/KI	182 M⁻¹ s⁻¹
Fc1cccc(-n2cnc3c(NCc4nc5c(F)c(F)ccc5[nH]4)nc(N4CCOCC4)nc32)c1	Microtubule-associated serine/threonine-protein kinase 1 (MAST1, Homo sapiens, UniProt Q9Y2H9)	binding, competition with immobilised ligand	–	10 µM	binding vs control	23%
CC(C)(C)n1nnc([C@H](CCCNC(=N)CCl)NC(=O)c2ccccc2C(=O)O)n1	PADI2	enzyme activity, inhibitor	–	–	kinact/KI	1000 M⁻¹ s⁻¹
Oc1ccc(-c2nc(-c3ccncc3)c(-c3ccc(F)cc3)[nH]2)cc1	SMARCA2	thermal stability, DSF	–	10 µM	ΔTm	0.56 °C
N=C(CCl)NCCC[C@H](NC(=O)c1ccccc1C(=O)O)c1nn[nH]n1	PADI2	enzyme activity, inhibitor	–	–	kinact/KI	162 M⁻¹ s⁻¹
Cc1ccc(C(CS(=O)(=O)c2ccccc2)=NNC2=NC(=O)C(=NNc3ccc(Cl)cc3)S2)cc1	BRAF V600E	enzyme activity, inhibitor, ATP luminescence	–	10 nM	inhibition	27%
CCC(/C=C1\CCn2c1nc(=O)c1c(Cl)c(Cl)ccc12)CC	SMARCA2	thermal stability, DSF	–	100 µM	ΔTm	2.86 °C
C[S+]([O-])c1ccc(-c2nc(-c3ccncc3)c(-c3ccc(F)cc3)[nH]2)cc1 (stereo not shown)	BPTF	thermal stability, DSF	–	10 µM	ΔTm	0.89 °C
CCC(/C=C1\CCn2c1nc(=O)c1ccc(O)cc12)CC	SMARCA2	thermal stability, DSF	–	100 µM	ΔTm	-0.07 °C
Cc1ccc(N=Nc2sc(NN=C(CS(=O)(=O)c3ccccc3)c3ccc(C)cc3)nc2C)cc1	BRAF V600E	enzyme activity, inhibitor, ATP luminescence	–	1 µM	inhibition	73%
CC(=O)N[C@H]1CSSC[C@@H](C(=O)N[C@@H](Cc2c[nH]c3ccccc23)C(N)=O)NC(=O)[C@H](Cc2ccccc2)NC(=O)[C@H](CCCNC(=N)N)NC1=O	Melanocortin receptor 3 (MC3R, Homo sapiens, UniProt P41968)	ligand displacement, radioligand	–	10 µM, 40 min	inhibition	42%
Cc1ccc(C(CS(=O)(=O)c2ccccc2)=NNc2nc(C)c(N=Nc3cccc(C)c3)s2)cc1	BRAF V600E	enzyme activity, inhibitor, ATP luminescence	–	10 µM	inhibition	92%
CCC(/C=C1\CCCn2c1nc(=O)c1c(Cl)cccc12)CC	SMARCA2	thermal stability, DSF	–	100 µM	ΔTm	0.48 °C
